Experimental data reported in ChEMBL document CHEMBL1142566, “Natural and synthetic 2,2-dimethylpyranocoumarins with antibacterial activity” (2005).
Activity calls are given as the source filed them. The rule behind the calls is not given here.

Columns and labels:
Format in all cases: functional
Pseudomonas aeruginosa = test: Antimicrobial activity against Pseudomonas aeruginosa ATCC 27853 after 24 hrs by disk diffusion assay
Summary of the method: (§1)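 Bauer-Kirby disk diffusion on trypticase Mueller-Hinton agar. Plates were seeded with ATCC reference strains to a final 10⁷ cell/mL. Test compounds were dissolved in DMSO and applied to 6 mm paper disks, with solvent-only disks as negative control. Plates were incubated 24 h at 37 °C. Inhibition zone diameter (mm) was averaged over three experiments and scored <7 (-), 7-10 (+), 11-16 (++), >16 (+++).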

Proteus mirabilis = test: Antimicrobial activity against Proteus mirabilis after 24 hrs by disk diffusion assay; summary of the method: as §1
Escherichia coli = test: Antimicrobial activity against Escherichia coli ATCC 25922 after 24 hrs by disk diffusion assay; summary of the method: as §1
Staphylococcus aureus = test: Antimicrobial activity against Staphylococcus aureus ATCC 25923 after 24 hrs by disk diffusion assay; summary of the method: as §1
Klebsiella pneumoniae = test: Antimicrobial activity against Klebsiella pneumoniae ATCC 13883 after 24 hrs by disk diffusion assay; summary of the method: as §1
Enterobacter cloacae = test: Antimicrobial activity against Enterobacter cloacae ATCC 13047 after 24 hrs by disk diffusion assay; summary of the method: as §1
[1] = test system: Staphylococcus epidermidis; test: Antimicrobial activity against Staphylococcus epidermidis ATCC 12228 after 24 hrs by disk diffusion assay; summary of the method: as §1

Structure (SMILES)	inhibition zone (IZ) (Pseudomonas aeruginosa) [mm]	inhibition zone (IZ) (Proteus mirabilis) [mm]	inhibition zone (IZ) (Escherichia coli) [mm]	inhibition zone (IZ) (Staphylococcus aureus) [mm]	inhibition zone (IZ) (Klebsiella pneumoniae) [mm]	inhibition zone (IZ) (Enterobacter cloacae) [mm]	inhibition zone (IZ) [1] [mm]	Activity (Pseudomonas aeruginosa)	Activity (Proteus mirabilis)	Activity (Escherichia coli)	Activity (Staphylococcus aureus)	Activity (Klebsiella pneumoniae)	Activity (Enterobacter cloacae)	Activity [1]
CC(=O)O[C@H]1c2c(ccc3ccc(=O)oc23)OC(C)(C)[C@@H]1Br	<7	7	<7	11	<7	<7	11	–	–	–	–	–	–	–
CC1(C)C=Cc2c(c3c(c4ccc(=O)oc24)OC(C)(C)C=C3)O1 [DIPETALOLACTONE]	11	7	7	11	7	7	7	–	–	–	–	–	–	–
CC1(C)C=Cc2c(ccc3ccc(=O)oc23)O1	–	–	–	–	–	–	–	inactive	inactive	inactive	inactive	inactive	inactive	inactive
COc1cc2c(c3oc(=O)ccc13)[C@H](OC(=O)c1ccccc1)[C@@H](Br)C(C)(C)O2 (racemic)	11	7	7	7	7	7	7	–	–	–	–	–	–	–
COc1cc2c(c3oc(=O)ccc13)C(O)CC(C)(C)O2 (racemic)	–	–	–	–	–	–	–	inactive	inactive	inactive	inactive	inactive	inactive	inactive
CC(=O)O[C@H]1c2c(ccc3ccc(=O)oc23)OC(C)(C)[C@H]1OC(C)=O	–	–	–	–	–	–	–	inactive	inactive	inactive	inactive	inactive	inactive	inactive
CC1(C)CC(O)c2c(ccc3ccc(=O)oc23)O1 (stereo not given)	–	–	–	–	–	–	–	inactive	inactive	inactive	inactive	inactive	inactive	inactive
CCN[C@@H]1C[C@H](N)[C@@H](O[C@H]2OC(CN)=CC[C@H]2N)[C@H](O)[C@H]1O[C@H]1OC[C@](C)(O)[C@H](NC)[C@H]1O [NETILMICIN]	>16	–	>16	>16	11	>16	>16	–	–	–	–	–	–	–
CC1(C)C=Cc2c(cc(O)c3ccc(=O)oc23)O1	–	–	–	–	–	–	–	inactive	inactive	inactive	inactive	inactive	inactive	inactive
CC1(C)C=Cc2cc3ccc(=O)oc3cc2O1	–	–	–	–	–	–	–	inactive	inactive	inactive	inactive	inactive	inactive	inactive
CC(=O)OC1CC(C)(C)Oc2ccc3ccc(=O)oc3c21 (stereo not given)	–	–	–	–	–	–	–	inactive	inactive	inactive	inactive	inactive	inactive	inactive
COc1cc2oc(=O)ccc2c2c1C=CC(C)(C)O2 [ALLOXANTHOXYLETIN]	11	7	7	7	7	7	7	–	–	–	–	–	–	–
O=c1ccc2c(O)cc(O)cc2o1	7	7	7	7	7	7	7	–	–	–	–	–	–	–
CC1(C)Oc2ccc3ccc(=O)oc3c2[C@H](O)[C@H]1Br	–	–	–	–	–	–	–	inactive	inactive	inactive	inactive	inactive	inactive	inactive
COc1cc2c(c3oc(=O)ccc13)[C@H](O)[C@@H](Br)C(C)(C)O2 (racemic)	11	7	7	7	7	7	7	–	–	–	–	–	–	–
COc1cc2c(c3oc(=O)ccc13)C(OC(C)=O)CC(C)(C)O2 (racemic)	<7	7	<7	11	<7	<7	11	–	–	–	–	–	–	–
COc1cc2c(c3oc(=O)ccc13)[C@H](O)[C@H](O)C(C)(C)O2 (racemic)	–	–	–	–	–	–	–	inactive	inactive	inactive	inactive	inactive	inactive	inactive
CC(=O)Oc1cc2c(c3oc(=O)ccc13)C=CC(C)(C)O2	7	7	7	7	7	7	7	–	–	–	–	–	–	–
CC(=O)Oc1cc2oc(=O)ccc2c2c1C=CC(C)(C)O2	7	7	7	7	7	7	7	–	–	–	–	–	–	–
COc1cc(OC)c2ccc(=O)oc2c1 [CITROPTEN]	11	7	7	7	7	7	11	–	–	–	–	–	–	–
CC1(C)C=Cc2c(O)cc3oc(=O)ccc3c2O1	–	–	–	–	–	–	–	inactive	inactive	inactive	inactive	inactive	inactive	inactive
COc1cc2c(c3oc(=O)ccc13)[C@H](OC(C)=O)[C@H](OC(C)=O)C(C)(C)O2 (racemic)	–	–	–	–	–	–	–	inactive	inactive	inactive	inactive	inactive	inactive	inactive
CC(=O)Oc1cc(OC(C)=O)c2ccc(=O)oc2c1	7	7	7	7	7	7	11	–	–	–	–	–	–	–
CC1(C)S[C@@H]2[C@H](NC(=O)[C@H](N)c3ccc(O)cc3)C(=O)N2[C@H]1C(=O)O [AMOXICILLIN]	>16	–	>16	>16	11	>16	>16	–	–	–	–	–	–	–
O=C(O)[C@H]1/C(=C/CO)O[C@@H]2CC(=O)N21 [CLAVULANIC ACID]	>16	–	>16	>16	> 16	>16	>16	–	–	–	–	–	–	–
CC1(C)Oc2ccc3ccc(=O)oc3c2[C@H](OC(=O)c2ccccc2)[C@H]1Br	7	7	7	7	7	7	7	–	–	–	–	–	–	–
COc1cc2c(c3oc(=O)ccc13)C=CC(C)(C)O2	11	11	7	7	7	7	7	–	–	–	–	–	–	–
CC1(C)Oc2ccc3ccc(=O)oc3c2[C@H](O)[C@@H]1O	–	–	–	–	–	–	–	inactive	inactive	inactive	inactive	inactive	inactive	inactive
COc1cc2c(c3oc(=O)ccc13)[C@H](OC(C)=O)[C@@H](Br)C(C)(C)O2 (racemic)	<7	7	<7	7	<7	<7	11	–	–	–	–	–	–	–
